Rows were chosen to be rich in hits. Some 1.6% of all compounds tested hit in one or more screens of this group.
PKD1 inh: inhibitors of human PKD1 kinase, biochemical, fluorescence polarization | inhibition, % (test concentration not listed) | 0.056% of 200,000 active | PKD1 kinase fluorescence polarization assay | Serine/threonine-protein kinase D1 (Homo sapiens), Q15139
EBV gp42 inh: Epstein-Barr virus gp42 inhibitors, primary screen, biochemical, uHTS, fluorescence polarization. Glycoprotein 42 (Epstein-Barr virus (strain AG876)), Q1HVG2. 0.42% of 220,000 active. AID 1085, 2008. inhibition, % (tested at 21.74 µM). Fluorescence polarization binding assay, mP read-out
Target sequence (Q1HVG2 whole entry, looked up): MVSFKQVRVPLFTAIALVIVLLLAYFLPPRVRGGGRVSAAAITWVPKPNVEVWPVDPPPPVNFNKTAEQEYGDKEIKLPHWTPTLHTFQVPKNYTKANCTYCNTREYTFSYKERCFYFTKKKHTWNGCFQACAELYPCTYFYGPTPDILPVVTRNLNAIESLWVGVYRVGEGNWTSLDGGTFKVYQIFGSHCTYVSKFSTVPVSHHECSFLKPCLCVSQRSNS
RBBP9 inh: human RBBP9 inhibitors, primary screen, biochemical, fluorescence polarization, FP-Rh probe, HTS. Serine hydrolase RBBP9 (Homo sapiens), O75884. 0.2% of 220,000 active. AID 1515, 2009. recombinant RBBP9. inhibition, % at 7.94 µM;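 active = inhibition above the campaign mean of all tested compounds plus 3 SD, cut at about 14% in these data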;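 note: plate controls were DMSO wells with RBBP9 for no effect and wells lacking RBBP9 protein for full effect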
Target sequence (O75884 whole entry, looked up): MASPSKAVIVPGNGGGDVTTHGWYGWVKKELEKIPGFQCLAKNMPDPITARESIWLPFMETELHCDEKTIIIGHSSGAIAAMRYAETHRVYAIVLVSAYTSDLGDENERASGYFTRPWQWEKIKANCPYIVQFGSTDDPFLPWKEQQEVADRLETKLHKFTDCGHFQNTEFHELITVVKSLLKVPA
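System: RBBP9 protein | Quantity: 2.5 µM RBBP9 dispensing solution, before mixing | Reagent: FP-Rh probe, 375 nM dispensing solution | Timing: Enzyme-compound preincubation 30 min, then probe labeling 45 min, 25 °C | Measured by: Fluorescence polarization | Read-out: % inhibition | Replication: One well per compound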
eIF4E 4G PPI: eIF4E–eIF4G protein interaction inhibitors, primary screen, biochemical, uHTS, TR-FRET, eIF4GI fragment. TR-FRET eIF4E-eIF4GI(517-606) binding, 2 h. inhibition, % at 21.7 µM. 0.37% of 220,000 active;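 active = inhibition above about 30%, limit read from the data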;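 note: 0% = full FRET control wells and 100% = background wells lacking eIF4GI fragment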
14-3-3 Bad PPI: inhibitors of 14-3-3 zeta/Bad binding, primary screen, biochemical, TR-FRET, bovine 14-3-3 zeta. 14-3-3 protein zeta/delta (Bos taurus), P63103. TR-FRET 14-3-3zeta/Dy647-pBad peptide displacement, 1 h. AID 781, 2007. inhibition, % at 21.7 µM. 0.71% of 220,000 active;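 active = inhibition above about 70%, limit read from the data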;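 note: 0% = full 14-3-3 plus peptide FRET controls and 100% = background without 14-3-3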
Target sequence (P63103 whole entry, looked up): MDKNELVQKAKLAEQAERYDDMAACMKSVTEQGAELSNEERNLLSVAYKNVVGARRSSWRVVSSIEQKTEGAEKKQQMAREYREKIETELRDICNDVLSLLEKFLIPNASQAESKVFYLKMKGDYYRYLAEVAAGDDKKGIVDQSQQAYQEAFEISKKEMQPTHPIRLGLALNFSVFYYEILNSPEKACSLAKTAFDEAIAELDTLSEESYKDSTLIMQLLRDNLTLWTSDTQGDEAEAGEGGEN
* marks the source's active call; other numbers are inactive results. Cut-off read from the data, not from the text of the source, unless noted: active = inhibition above about 50%; inactive = the rest.

`O=C(C(=O)N1CCOCC1)c1cn(Cc2ccccc2)c2ccccc12` gave PKD1 inh -8.6, EBV gp42 inh -8.8, RBBP9 inh -3.9, eIF4E 4G PPI 2.8 and 14-3-3 Bad PPI -1.1.
For O=c1c2ccccc2nc(/C=C/c2ccc(F)cc2)n1-c1ccccn1 the results were EBV gp42 inh -9.7, RBBP9 inh -7.7, eIF4E 4G PPI 5.7 and 14-3-3 Bad PPI -3.7.
`CCCCCCn1c(=O)c(C(=O)Nc2c(C)n(C)n(-c3ccccc3)c2=O)c(O)c2ccccc21` gave EBV gp42 inh -2.0, RBBP9 inh 4.7, eIF4E 4G PPI -3.6 and 14-3-3 Bad PPI -30.0.
For CCOC(=O)c1c(/N=C/C2C(=O)NC(=S)NC2=O)sc2c1CCC2 the results were PKD1 inh 0.4, EBV gp42 inh -96.3, RBBP9 inh -8.7, eIF4E 4G PPI 4.0 and 14-3-3 Bad PPI 78.2*.
Screening FC(F)(F)c1ccccc1CN1CCN(Cc2ccccc2)CC1 returned PKD1 inh -7.0, EBV gp42 inh -31.8, RBBP9 inh -4.7, eIF4E 4G PPI -5.3 and 14-3-3 Bad PPI 73.6*.
`CC1(C)C2([N+](=O)[O-])CN3CN(C2)CC1([N+](=O)[O-])C3` gave PKD1 inh -1.0, EBV gp42 inh 4.3, RBBP9 inh -9.3, eIF4E 4G PPI -0.7 and 14-3-3 Bad PPI -13.6.
Cc1c2ccncc2c(C)c2c1[nH]c1ccccc12 was read as PKD1 inh 86.9*, EBV gp42 inh 112.6*, RBBP9 inh -2.8, eIF4E 4G PPI 23.0 and 14-3-3 Bad PPI 19.8.
For CCCN(CC#CCOc1ccc(OC)cc1)CCC the results were PKD1 inh -9.6, EBV gp42 inh -11.2, RBBP9 inh -1.3, eIF4E 4G PPI 5.6 and 14-3-3 Bad PPI 93.9*.
For COc1ccc(C(C)=O)cc1CC(C(=O)c1ccc(F)cc1)N(C)C (stereo unspecified) the results were PKD1 inh 2.8, EBV gp42 inh -15.1, RBBP9 inh -6.0, eIF4E 4G PPI 1.6 and 14-3-3 Bad PPI -1.4.
`Cc1ccc(-n2c(O)c(C=NCCCn3ccnc3)c(=O)[nH]c2=O)cc1` gave EBV gp42 inh -9.2, RBBP9 inh 2.0, eIF4E 4G PPI -4.0 and 14-3-3 Bad PPI -10.2.
`C[N+]1(C)[C@@H]2CC[C@H]1CC(OC(=O)C(CO)c1ccccc1)C2` (stereo partly specified) gave PKD1 inh -3.7, EBV gp42 inh -7.9, RBBP9 inh -5.9, eIF4E 4G PPI -0.6 and 14-3-3 Bad PPI -2.7.
For O=C1c2ccccc2C(=O)N1Cc1nc2ccccc2c(=O)n1-c1ccccn1 the results were PKD1 inh -3.1, EBV gp42 inh -16.1, RBBP9 inh -0.5, eIF4E 4G PPI 31.1* and 14-3-3 Bad PPI -6.5.
`Nc1ccc2nonc2c1[N+](=O)[O-]` gave PKD1 inh 8.8, EBV gp42 inh 193.8*, RBBP9 inh 2.4, eIF4E 4G PPI 0.5 and 14-3-3 Bad PPI -7.2.
For CC1(C)C2([N+](=O)[O-])CN3CC1([N+](=O)[O-])CN(C2)C3c1ccccn1 (stereo unspecified) the results were EBV gp42 inh -0.6, RBBP9 inh -4.1, eIF4E 4G PPI -2.0 and 14-3-3 Bad PPI -5.2.
For CCN(CC)c1ccc(N=Cc2c(O)n(-c3ccc(OC)cc3)c(=O)[nH]c2=O)cc1 the results were PKD1 inh -9.2, EBV gp42 inh 101.6*, RBBP9 inh 4.9, eIF4E 4G PPI -8.9 and 14-3-3 Bad PPI 4.0.
For CCCCCCNC(=O)N[C@@H](Cc1ccc(O)cc1)C(=O)NCCC[C@H]1CN2C(=NC[C@H]2C)N1CC1CCC1 the results were EBV gp42 inh -22.1, eIF4E 4G PPI 8.2 and 14-3-3 Bad PPI -6.0.
For Cc1ccc(-c2nn(Cc3ccccc3)cc2C(=O)O)cc1 the results were EBV gp42 inh 1.3, RBBP9 inh -6.3, eIF4E 4G PPI 95.6* and 14-3-3 Bad PPI -5.9.
`O=c1cc(C(F)(F)F)c2cc3c4c(c2o1)CCCN4CCC3` gave PKD1 inh 2.0, EBV gp42 inh 149.6*, RBBP9 inh -16.3, eIF4E 4G PPI -1.1 and 14-3-3 Bad PPI -3.3.
CCOC(=O)c1c(/N=C/C2C(=O)NC(=S)NC2=O)sc(C)c1C was read as PKD1 inh -3.6, EBV gp42 inh -57.4, RBBP9 inh -1.4, eIF4E 4G PPI 12.3 and 14-3-3 Bad PPI 42.2.
Screening CCCCCCNC(=O)N[C@H](Cc1ccc(O)cc1)C(=O)NCCC[C@H]1CN2C(=NC[C@H]2CCC)N1CC1CCC1 returned EBV gp42 inh -24.1, eIF4E 4G PPI 55.8* and 14-3-3 Bad PPI -11.1.
Screening C=CCN1C(=O)NC(=O)/C(=C/c2ccc(N(C)C)c(Br)c2)C1=O returned PKD1 inh 4.5, EBV gp42 inh -6.8, RBBP9 inh -3.9, eIF4E 4G PPI 1.1 and 14-3-3 Bad PPI -4.3.
CCCCCc1nc2c(c(=O)c3ccccc3n2C)c(=O)n1C1CCCCCC1 was read as PKD1 inh -8.6, EBV gp42 inh 9.2, RBBP9 inh -12.2, eIF4E 4G PPI 14.6 and 14-3-3 Bad PPI 24.1.
For CCN(CC)c1ccc(N=Cc2c(O)n(-c3ccc(Cl)cc3)c(=O)[nH]c2=O)cc1 the results were PKD1 inh 1.1, EBV gp42 inh 46.4, RBBP9 inh -2.1, eIF4E 4G PPI -18.1 and 14-3-3 Bad PPI -20.6.
`C[N+]1(C)C2CCC1CC(OC(=O)C(CO)c1ccccc1)C2` (stereo unspecified) gave PKD1 inh -3.9, EBV gp42 inh -24.2, RBBP9 inh -5.3, eIF4E 4G PPI 3.5 and 14-3-3 Bad PPI 91.4*.
CCN1CCN(Cc2nnnn2C(C)(C)C)CC1 was read as PKD1 inh -2.1, EBV gp42 inh -10.4, RBBP9 inh -3.1, eIF4E 4G PPI 3.2 and 14-3-3 Bad PPI 74.8*.
Screening OCC[n+]1c2ccccc2nc2ccc(N3CCOCC3)cc21 returned EBV gp42 inh -7.2, RBBP9 inh -3.9, eIF4E 4G PPI -20.8 and 14-3-3 Bad PPI -50.4.
Screening CCN1CCN(Cc2ccc(C)cc2C)CC1 returned PKD1 inh -0.6, EBV gp42 inh -7.2, RBBP9 inh -3.5, eIF4E 4G PPI -5.1 and 14-3-3 Bad PPI 77.1*.
Screening Cc1cc(C=C2C(=O)NC(=S)NC2=O)c(C)n1-c1ccc2c(c1)OCO2 returned PKD1 inh 8.5, EBV gp42 inh 60.6*, RBBP9 inh -5.4, eIF4E 4G PPI 2.3 and 14-3-3 Bad PPI -12.9.
`CCN1CCN(Cc2cc(C(C)(C)C)c(O)c(C(C)(C)C)c2)CC1` gave PKD1 inh 5.7, EBV gp42 inh -26.2 and RBBP9 inh -4.5.
For Cc1ccc(CN2CCN(Cc3ccccc3F)CC2)cc1 the results were PKD1 inh -3.7, EBV gp42 inh -2.7, RBBP9 inh -6.1, eIF4E 4G PPI 5.8 and 14-3-3 Bad PPI 56.6.
CCC(C)(C)n1nnnc1CN1CCC(n2c(C)nc3cc(C(F)(F)F)ccc32)CC1 was read as PKD1 inh -0.7, EBV gp42 inh -5.0, RBBP9 inh -9.2, eIF4E 4G PPI 1.4 and 14-3-3 Bad PPI 10.2.
